Experimental data from ChEMBL document CHEMBL4359929, “Piperidine and piperazine inhibitors of fatty acid amide hydrolase targeting excitotoxic pathology” (Bioorg Med Chem, 2019).
Active and inactive are the calls of the source. The rule behind the calls is not given here.

What was measured:
[1] = biological target: T1, Fatty-acid amide hydrolase 1 (Homo sapiens, UniProt O00519); assay: Inhibition of human recombinant MBP-tagged FAAH expressed in Escherichia coli cells using AAMCA as substrate incubated for 15 mins followed by substrate addition and measured after every 20 mins for 4 hrs by fluorescence based assay
T1 sequence (O00519 whole entry): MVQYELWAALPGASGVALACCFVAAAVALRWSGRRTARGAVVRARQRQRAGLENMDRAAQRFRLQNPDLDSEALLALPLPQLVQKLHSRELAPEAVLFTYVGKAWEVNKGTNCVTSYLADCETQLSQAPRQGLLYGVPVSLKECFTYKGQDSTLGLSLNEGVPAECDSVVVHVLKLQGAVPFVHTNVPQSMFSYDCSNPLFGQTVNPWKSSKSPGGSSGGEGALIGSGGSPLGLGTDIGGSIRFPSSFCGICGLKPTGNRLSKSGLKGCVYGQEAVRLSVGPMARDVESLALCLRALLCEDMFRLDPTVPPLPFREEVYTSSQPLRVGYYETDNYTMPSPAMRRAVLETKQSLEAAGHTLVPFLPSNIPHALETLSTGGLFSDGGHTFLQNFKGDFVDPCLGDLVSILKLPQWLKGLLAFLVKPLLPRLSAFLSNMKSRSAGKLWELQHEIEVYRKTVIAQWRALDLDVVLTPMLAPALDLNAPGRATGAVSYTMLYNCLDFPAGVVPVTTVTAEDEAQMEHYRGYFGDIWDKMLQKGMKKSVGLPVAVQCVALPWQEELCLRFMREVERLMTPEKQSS
How it was run: (§1)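 Fluorescent enzyme assay in throughput format. Human recombinant FAAH or purified rat FAAH used arachidonoyl 7-amino-4-methylcoumarin amide as substrate; human recombinant MGL was run by a similar fluorometric procedure.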

[2] = biological target: T2, Fatty-acid amide hydrolase 1 (Rattus norvegicus, UniProt P97612); assay: Inhibition of rat recombinant His/GST-tagged FAAH expressed in Escherichia coli cells using AAMCA as substrate incubated for 15 mins followed by substrate addition and measured after every 20 mins for 4 hrs by fluorescence based assay; how it was run: as §1
T2 sequence (P97612 whole entry): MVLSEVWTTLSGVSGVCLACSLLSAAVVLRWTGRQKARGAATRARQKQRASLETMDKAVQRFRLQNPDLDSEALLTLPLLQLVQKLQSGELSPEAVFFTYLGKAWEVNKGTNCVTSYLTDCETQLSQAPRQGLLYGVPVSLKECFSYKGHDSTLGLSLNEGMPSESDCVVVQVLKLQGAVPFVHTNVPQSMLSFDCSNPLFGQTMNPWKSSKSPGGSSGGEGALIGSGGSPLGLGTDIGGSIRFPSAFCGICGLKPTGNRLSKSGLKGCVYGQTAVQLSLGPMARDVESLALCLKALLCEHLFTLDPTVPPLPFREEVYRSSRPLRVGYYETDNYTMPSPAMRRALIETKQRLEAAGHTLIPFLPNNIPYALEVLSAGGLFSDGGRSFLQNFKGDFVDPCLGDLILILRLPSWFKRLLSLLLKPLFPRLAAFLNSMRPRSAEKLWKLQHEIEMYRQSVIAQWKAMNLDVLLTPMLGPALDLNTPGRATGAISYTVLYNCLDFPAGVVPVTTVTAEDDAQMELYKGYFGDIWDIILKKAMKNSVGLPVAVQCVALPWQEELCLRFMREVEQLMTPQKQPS

Monoglyceride lipase = biological target: T3, Monoglyceride lipase (Homo sapiens, UniProt Q99685); assay: Inhibition of human recombinant His-tagged MGL expressed in Escherichia coli BL21 DE3 cells using AHMMCE as substrate preincubated with enzyme for 15 mins followed by substrate addition and measured after every 15 mins for 3 hrs by fluorescence based assay; how it was run: as §1
T3 sequence (Q99685 whole entry): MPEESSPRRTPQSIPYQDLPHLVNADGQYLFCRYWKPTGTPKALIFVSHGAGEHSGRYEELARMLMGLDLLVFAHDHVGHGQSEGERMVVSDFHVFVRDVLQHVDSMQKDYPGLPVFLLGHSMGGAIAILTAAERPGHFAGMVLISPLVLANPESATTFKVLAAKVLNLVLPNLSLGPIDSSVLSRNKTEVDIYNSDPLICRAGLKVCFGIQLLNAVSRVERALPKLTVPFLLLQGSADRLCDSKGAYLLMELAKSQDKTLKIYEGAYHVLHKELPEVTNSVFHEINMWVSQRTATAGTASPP

[3] = Stability in human liver microsomes assessed as half life; assay type: ADME, Microsome
How it was run: (§2)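 Stability assessed as half-life in human, rat and mouse plasma and gastric fluid, and in human, rat and mouse liver microsomal preparations.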

[4] = Stability in rat liver microsomes assessed as half life; assay type: ADME, Microsome; how it was run: as §2
[5] = Stability in mouse liver microsomes assessed as half life; assay type: ADME, Microsome; how it was run: as §2
[6] = Stability in human plasma assessed as half life; assay type: ADME, cell-free; how it was run: as §2
[7] = Stability in rat plasma assessed as half life; assay type: ADME, cell-free; how it was run: as §2
[8] = Stability in mouse plasma assessed as half life; assay type: ADME, cell-free; how it was run: as §2
[9] = Stability in human gastric fluid assessed as half life; assay type: ADME, tissue-based, Gastric juice; how it was run: as §2
[10] = Stability in rat gastric fluid assessed as half life; assay type: ADME, tissue-based, Gastric juice; how it was run: as §2
[11] = Stability in mouse gastric fluid assessed as half life; assay type: ADME, tissue-based, Gastric juice; how it was run: as §2
Homo sapiens [12] = species: Homo sapiens; assay: Selectivity ratio of IC50 for human recombinant His-tagged MGL expressed in Escherichia coli BL21 DE3 cells to IC50 for human recombinant MBP-tagged FAAH expressed in Escherichia coli cells by fluorescence based assay
Homo sapiens [13] = species: Homo sapiens; assay: Selectivity ratio of IC50 for human full length ABHD6 expressed in Escherichia coli cells to IC50 for human recombinant MBP-tagged FAAH expressed in Escherichia coli cells by fluorescence based assay
[14] = biological target: Cannabinoid receptor 1 (Rattus norvegicus) (UniProt P20272); assay: Displacement of [3H]CP55940 from CB1 receptor in rat brain by competition-equilibrium binding analysis; assay type: tissue-based
How it was run: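 Rat brain membranes as CB1 source; competition-equilibrium binding against [3H]CP-55,940.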
Target sequence in this assay (P20272 whole entry): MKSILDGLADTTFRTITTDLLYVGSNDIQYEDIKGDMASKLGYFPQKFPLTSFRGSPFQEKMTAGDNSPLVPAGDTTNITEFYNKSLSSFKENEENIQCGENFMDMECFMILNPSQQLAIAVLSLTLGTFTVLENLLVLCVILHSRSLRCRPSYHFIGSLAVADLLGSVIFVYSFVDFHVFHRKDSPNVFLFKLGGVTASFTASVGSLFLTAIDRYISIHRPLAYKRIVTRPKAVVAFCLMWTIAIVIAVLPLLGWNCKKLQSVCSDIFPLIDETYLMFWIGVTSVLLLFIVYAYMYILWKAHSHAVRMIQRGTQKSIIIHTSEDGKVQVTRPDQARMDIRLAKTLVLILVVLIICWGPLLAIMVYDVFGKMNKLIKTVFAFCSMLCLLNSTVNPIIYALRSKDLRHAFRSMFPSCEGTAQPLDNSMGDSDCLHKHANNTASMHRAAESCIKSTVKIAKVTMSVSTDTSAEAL

[15] = biological target: Cannabinoid receptor 2 (Mus musculus) (UniProt P47936); assay: Displacement of [3H]CP55940 from mouse CB2 receptor expressed in HEK293 cells by competition-equilibrium binding analysis; assay type: cell-based
How it was run: (§3)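 HEK293 cell membranes expressing mouse or human CB2; competition-equilibrium binding against [3H]CP-55,940.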

[16] = biological target: Cannabinoid receptor 2 (Homo sapiens) (UniProt P34972); assay: Displacement of [3H]CP55940 from human CB2 receptor expressed in HEK293 cells by competition-equilibrium binding analysis; assay type: cell-based; how it was run: as §3
[17] = Selectivity ratio of IC50 for human recombinant His-tagged MGL expressed in Escherichia coli BL21 DE3 cells to IC50 for rat recombinant His/GST-tagged FAAH expressed in Escherichia coli cells by fluorescence based assay
[18] = Selectivity ratio of IC50 for human full length ABHD6 expressed in Escherichia coli cells to IC50 for rat recombinant His/GST-tagged FAAH expressed in Escherichia coli cells by fluorescence based assay
[19] = biological target: Cannabinoid receptor 1 (Rattus norvegicus) (UniProt P20272); assay: Displacement of [3H]CP55940 from CB1 receptor in rat brain by competition-equilibrium binding analysis
Target sequence in this assay (P20272 whole entry, looked up): as the sequence (P20272 whole entry) above

Sequence of Cannabinoid receptor 2 (Homo sapiens) (P34972 whole entry): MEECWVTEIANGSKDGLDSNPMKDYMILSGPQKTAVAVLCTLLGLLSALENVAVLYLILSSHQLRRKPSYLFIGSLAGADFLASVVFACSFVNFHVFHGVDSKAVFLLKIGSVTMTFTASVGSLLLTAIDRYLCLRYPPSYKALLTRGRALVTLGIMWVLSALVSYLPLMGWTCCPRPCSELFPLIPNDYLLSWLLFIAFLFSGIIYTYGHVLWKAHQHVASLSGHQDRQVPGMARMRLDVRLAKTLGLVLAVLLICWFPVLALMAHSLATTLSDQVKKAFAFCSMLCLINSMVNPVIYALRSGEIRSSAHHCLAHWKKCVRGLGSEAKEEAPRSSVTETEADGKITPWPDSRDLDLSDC
Sequence of Cannabinoid receptor 2 (Mus musculus) (P47936 whole entry): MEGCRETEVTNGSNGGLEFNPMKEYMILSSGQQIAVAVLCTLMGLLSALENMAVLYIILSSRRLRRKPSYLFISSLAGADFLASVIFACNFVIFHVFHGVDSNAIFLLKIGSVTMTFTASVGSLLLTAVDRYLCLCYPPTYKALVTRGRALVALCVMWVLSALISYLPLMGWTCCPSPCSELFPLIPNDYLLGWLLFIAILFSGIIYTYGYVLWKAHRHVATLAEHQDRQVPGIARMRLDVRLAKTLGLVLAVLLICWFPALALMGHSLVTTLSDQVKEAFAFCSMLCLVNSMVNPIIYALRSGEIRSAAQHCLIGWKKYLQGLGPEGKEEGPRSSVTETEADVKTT

Compound	IC50 [1] [nM]	IC50 [2] [nM]	IC50 (Monoglyceride lipase) [nM]	half-life [3] [min]	half-life [4] [min]	half-life [5] [min]	half-life [6] [min]	half-life [7] [min]	half-life [8] [min]	half-life [9] [min]	half-life [10] [min]	half-life [11] [min]	Ratio IC50 (Homo sapiens [12])	Ratio IC50 (Homo sapiens [13])	Activity [14]	Activity [15]	Activity [16]	Ratio IC50 [17]	Ratio IC50 [18]	Activity [19]
O=C(Oc1cccc(N2CCS(=O)(=O)CC2)c1)N1CCC(c2ccc(OC(F)(F)F)cc2)CC1	3.7	4	> 1000	15 to 25	15 to 25	15 to 25	> 60	> 60	> 60	> 60	> 60	> 60	> 1000	> 1000	inactive	inactive	inactive	> 1000	> 1000	inactive
N#Cc1ccc(N2CCN(C(=O)Oc3cccc(N4CCS(=O)(=O)CC4)c3)CC2)cc1	89.3	62.7	> 1000										> 1000	> 1000	inactive	inactive	inactive	> 1000	> 1000	inactive
O=C(Oc1cccc(N2CCS(=O)(=O)CC2)c1)N1CCC(c2ccccc2)CC1	8	6	> 1000	15 to 25	15 to 25	15 to 25	> 60	> 60	> 60	> 60	> 60	> 60	> 1000	> 1000	inactive	inactive	inactive	> 1000	> 1000	inactive
CN(C)c1ccc(C2CCN(C(=O)Oc3cccc(N4CCOCC4)c3)CC2)cc1	31	14.7	> 1000										> 1000	> 1000	inactive	inactive	inactive	> 1000	> 1000	inactive
O=C(Oc1cccc(N2CCS(=O)(=O)CC2)c1)N1CCN(c2ccccc2)CC1	15	8	> 1000	15 to 25	15 to 25	15 to 25	> 60	> 60	> 60	> 60	> 60	> 60	> 1000	> 1000	inactive	inactive	inactive	> 1000	> 1000	inactive
O=C(Oc1cccc(N2CCS(=O)(=O)CC2)c1)N1CCC(c2ccncc2)CC1	132	75.5	> 1000										> 1000	> 1000	inactive	inactive	inactive	> 1000	> 1000	inactive
O=C(Oc1cccc(N2CCS(=O)(=O)CC2)c1)N1CCC(O)(c2ccccc2)CC1	172	78.1	> 1000										> 1000	> 1000	inactive	inactive	inactive	> 1000	> 1000	inactive
C[C@H]1CN(c2ccc(F)cc2)CCN1C(=O)Oc1cccc(N2CCS(=O)(=O)CC2)c1	72.9	40.5	> 1000										> 1000	> 1000	inactive	inactive	inactive	> 1000	> 1000	inactive
Cc1ccccc1C1CCN(C(=O)Oc2cccc(N3CCS(=O)(=O)CC3)c2)CC1	15.9	10.3	> 1000										> 1000	> 1000	inactive	inactive	inactive	> 1000	> 1000	inactive
O=C(Oc1cccc(N2CCS(=O)(=O)CC2)c1)N1C[C@H]2C[C@@H]1CN2c1ccc(F)cc1	20.3	17.1	> 1000										> 1000	> 1000	inactive	inactive	inactive	> 1000	> 1000	inactive
O=C(Oc1cccc(N2CCS(=O)(=O)CC2)c1)N1CCN(c2ccccn2)CC1		102	> 1000										> 1000	> 1000	inactive	inactive	inactive	> 1000	> 1000	inactive
Cc1noc(C2CCN(C(=O)Oc3cccc(N4CCS(=O)(=O)CC4)c3)CC2)n1	147	120	> 1000										> 1000	> 1000	inactive	inactive	inactive	> 1000	> 1000	inactive
O=C(Oc1cccc(N2CCS(=O)(=O)CC2)c1)N1CCN(c2ccc(F)cc2)CC1	20.5	12.5	> 1000										> 1000	> 1000	inactive	inactive	inactive	> 1000	> 1000	inactive
